Sampled rows, rich in hits. Any-hit rate of the full collection: about 1.9%.
procasp3 activ – activates human procaspase-3. recombinant procaspase-3 D3A, Ac-DEVD-pNA absorbance 405 nm. activation, % at 8.5 µM. 0.11% of 330,000 active. AID 463141;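 active means activation above the mean of all tested compounds plus 3 SD, cut at about 21% in these data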;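 further: 0% = DMSO alone and 100% = DMSO wells spiked with extra 5 µM PC-3 D3A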
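material = Procaspase-3 D3A mutant | probe or stimulus = Ac-DEVD-pNA | compound = single dose, 8.5 µM nominal compound, 0.8% DMSO | timing = 1 h preincubation, 2 h reaction | measured by = 405 nm absorbance of p-nitroaniline, reads at 0 and 120 min | benchmarks = DMSO-only low control, 5 µM PC-3 D3A high control | repeats = singlicate, each compound tested once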
Neddyl block – blocks human cullin neddylation | AID 651699 | P61081+Q13564 | 0.58% of 360,000 active | TR-FRET cullin neddylation, biochemical | inhibition, % at 25 µM; in the data active means inhibition above about 36%
Target sequence (P61081 whole entry, looked up): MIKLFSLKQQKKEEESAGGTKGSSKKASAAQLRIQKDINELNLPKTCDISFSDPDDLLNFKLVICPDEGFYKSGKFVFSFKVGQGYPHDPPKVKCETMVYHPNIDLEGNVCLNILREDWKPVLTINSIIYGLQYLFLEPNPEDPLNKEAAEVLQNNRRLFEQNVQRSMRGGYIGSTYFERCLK
Target sequence (Q13564 whole entry, looked up): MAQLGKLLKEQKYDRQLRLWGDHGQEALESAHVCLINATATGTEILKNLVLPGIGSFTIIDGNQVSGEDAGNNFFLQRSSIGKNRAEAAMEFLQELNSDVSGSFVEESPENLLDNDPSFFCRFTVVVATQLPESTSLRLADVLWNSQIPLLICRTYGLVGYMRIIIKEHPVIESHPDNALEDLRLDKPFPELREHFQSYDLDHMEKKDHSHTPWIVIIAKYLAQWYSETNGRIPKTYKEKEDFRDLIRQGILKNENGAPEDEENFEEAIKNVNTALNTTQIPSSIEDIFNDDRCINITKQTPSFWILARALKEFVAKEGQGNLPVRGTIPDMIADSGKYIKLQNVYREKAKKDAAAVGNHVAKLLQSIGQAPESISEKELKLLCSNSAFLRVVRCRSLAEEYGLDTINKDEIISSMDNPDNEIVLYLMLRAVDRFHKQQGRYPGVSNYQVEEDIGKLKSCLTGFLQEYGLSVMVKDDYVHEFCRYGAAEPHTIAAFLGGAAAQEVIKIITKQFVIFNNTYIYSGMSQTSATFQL
procasp7 counter – counter-screen: procaspase-7 (human) activation; recombinant procaspase-7, Ac-DEVD-pNA absorbance 405 nm; D23A/D198A/D206A triple mutant, cannot self-cleave; scale: DMSO 0, 5 µM enzyme 100; AID 463210; activation, % at 8.5 µM; 0.093% of 330,000 active; P55210;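 active means percent activation above the screen-wide mean plus 3 SD, cut at about 25% in these data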
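Detection: p-Nitroaniline absorbance at 405 nm, read at 0 and 120 min; system: Uncleavable procaspase-7 mutant enzyme; evaluation: % activation from two-timepoint absorbance difference, scaled to controls; times: 1 h enzyme–compound preincubation and 2 h substrate reaction, both 25 °C; buffer or medium: Zinc-free HEPES pH 7.4 with 300 mM NaCl, 0.01% Triton X-100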
Calb FLC – C. albicans growth modulation with fluconazole; C. albicans CaCi-2 + fluconazole, Alamar Blue growth, 48 h; growth inhibition, % (no concentration beside the values); 0.57% of 300,000 active; AID 1979;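 active means growth inhibition above about 58% in most replicates, limit read from the data, passing the limit was not always enough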;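 further: all wells also contain fluconazole at 8 µg/ml as a sub-toxic cotreatment; 0% = median of DMSO wells and 100% = median of geldanamycin control wells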
FXN GAA850 act – activators of GAA850 frataxin (FXN) promoter. HEK293 lucGAA850 FXN promoter luciferase reporter, 24 h; percent of 10 µM SAHA response. activation, % at 6 µM. 0.56% of 360,000 active;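 active means activation above the average of all compounds screened plus 3 SD, cutoff fixed separately per campaign, cut at about 7.5% in these data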;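 further: 0% = DMSO wells and 100% = 10 µM SAHA wells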
HIF activator – HIF pathway transcriptional activation. U2OS HRE-luciferase reporter, luminescence; normalized: DMSO 0%, desferrioxamine 100%. activation, % at 7.5 µM (by protocol). 0.32% of 300,000 active. AID 1910;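 active means mean activation of at least 10% of the iron chelator positive control signal, with at least half of replicates also reaching 10%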
Numbers without * were called inactive.

How did Cc1ccc(N/C=C/C(=O)c2ccco2)c(O)c1 do in these assays?
procasp3 activ: 3; Neddyl block: -21; procasp7 counter: -11; Calb FLC: -7; FXN GAA850 act: 5; HIF activator: 2

Results for CC1CCc2sc(NC(=O)c3ccc(N4C(=O)CCC4=O)cc3)c(C(N)=O)c2C1 (stereo not drawn) ?
procasp3 activ: -2; Neddyl block: 43*; procasp7 counter: 5; Calb FLC: 4; FXN GAA850 act: 1; HIF activator: 0

Results for COc1cccc(C(=O)SC2=NCCS2)c1 ?
procasp3 activ: -2; Neddyl block: 0; procasp7 counter: -5; Calb FLC: -2; FXN GAA850 act: -2; HIF activator: 327*

What do the screens show for `CCN1CCc2c(sc(NC(=O)c3ccc4ccccc4c3)c2C(N)=O)C1`?
procasp3 activ: -2; Neddyl block: 41*; procasp7 counter: -3; FXN GAA850 act: 2; HIF activator: 0

What do the screens show for `OC[C@@H]1CN(Cc2ccccc2)C[C@H](n2ccc3c(N4CCCC4)ncnc32)O1`?
Neddyl block: -3; FXN GAA850 act: 0

How did CCOC(=O)C1CCN(Cc2ccc(O)c3ncccc23)CC1 do in these assays?
procasp3 activ: -10; Neddyl block: 15; procasp7 counter: -30; Calb FLC: 112*; FXN GAA850 act: 4; HIF activator: 5

What do the screens show for `CCc1ccccc1OCC(=O)Nc1cc(S(=O)(=O)N(CC)CC)ccc1N1CCOCC1`?
procasp3 activ: -5; Neddyl block: -15; procasp7 counter: -1; FXN GAA850 act: -1

Results for CCN(Cc1ccccc1)S(=O)(=O)c1ccc(C(=O)Nc2nnc(-c3ccccc3OC)o2)cc1 ?
procasp3 activ: 5; Neddyl block: 35; procasp7 counter: 8; Calb FLC: 83*; FXN GAA850 act: -3; HIF activator: -8

How did Cc1cc(C)c2cc(C#N)c(N3CCCC3)nc2c1 do in these assays?
procasp3 activ: -3; Neddyl block: 22; procasp7 counter: 3; FXN GAA850 act: 2

Results for COc1ccc2cc3cc(C(=O)N4CCN(c5ccccn5)CC4)oc3nc2c1 ?
procasp3 activ: 7; Neddyl block: -18; procasp7 counter: 6; Calb FLC: 20; FXN GAA850 act: 0; HIF activator: 56*

How did CC(=O)c1oc2ccccc2c1N do in these assays?
procasp3 activ: 11; Neddyl block: -9; procasp7 counter: 4; Calb FLC: -6; FXN GAA850 act: 1; HIF activator: 0

Results for COc1ccc(C(=O)N(CN2CCCC2=O)c2ccc(C)cc2)cc1 ?
procasp3 activ: -1; Neddyl block: 3; procasp7 counter: 10; Calb FLC: 103*; FXN GAA850 act: 2; HIF activator: 0

How did CCC(C)c1ccc2oc(-c3ccc(NC(=O)c4ncn[nH]4)cc3)nc2c1 (stereo not drawn) do in these assays?
procasp3 activ: 7; Neddyl block: 39; procasp7 counter: 3; Calb FLC: 65; FXN GAA850 act: 1; HIF activator: 0

Results for CC(C)c1nc(N2CCN(C(=O)c3ccco3)CC2)c2c3c(sc2n1)CCCC3 ?
procasp3 activ: 3; Neddyl block: -19; procasp7 counter: 0; Calb FLC: 89*; FXN GAA850 act: 0; HIF activator: 0

What do the screens show for `CC1CCCN(Cc2c(O)ccc3c(=O)c(-c4nc5ccccc5s4)c(N)oc23)C1` (stereo not drawn)?
procasp3 activ: -7; procasp7 counter: -7; Calb FLC: 81*; FXN GAA850 act: -3; HIF activator: 1

How did COc1cc(C(=O)Nc2sc3c(c2C(=O)O)CCC(C)C3)cc(OC)c1OC (stereo not drawn) do in these assays?
procasp3 activ: 9; Neddyl block: 32; procasp7 counter: -6; Calb FLC: -3; FXN GAA850 act: 2; HIF activator: -21

Results for CN(C(=O)CSc1nnc(-c2ccco2)o1)C1CCCCC1 ?
procasp3 activ: 4; Neddyl block: -4; procasp7 counter: 9; Calb FLC: 95*; FXN GAA850 act: 2; HIF activator: 1

Compound activity from PubChem.
